Test results as given in ChEMBL document CHEMBL2346655, “Synthesis and in vitro biological evaluation of 2,6,9-trisubstituted purines targeting multiple cyclin-dependent kinases” (Eur J Med Chem, 2013).
The source made the active and inactive calls. The rule behind the calls is not given here.

Assays:
[1] = molecular target: Cyclin-dependent kinase 2/cyclin E1 (Homo sapiens, UniProt P24941); test: Inhibition of CDK2/Cyclin E (unknown origin) expressed in Sf9 cells using histone H1 as substrate
K562 [2] = test: Cell cycle arrest in human K562 cells assessed as accumulation at G1 phase at 1 uM after 24 hrs by propidium iodide staining-based flow cytometric analysis (reference value: 47.3%); type: functional
Outline: (§1)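 Sub-confluent cells treated at several concentrations for 24 h, then pulsed with 10 μM BrdU for 30 min at 37 °C before harvest. Cells were PBS-washed, fixed in 70% ethanol, denatured in 2 M HCl and neutralized. Stained with fluorescein anti-BrdU and propidium iodide; DNA content read by flow cytometry with 488 nm excitation.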

HOS [3] = test: Ratio of roscovitine IC50 to compound IC50 for human HOS cells; type: functional
Outline: (§2)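 Cytotoxicity IC50s underlying the ratio: cells treated in triplicate with three-fold compound dilutions for 72 h, then Calcein AM added and live-cell fluorescence read at 485/538 nm (ex/em).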

HCT-116 [4] = test: Cell cycle arrest in human HCT116 cells assessed as accumulation at S phase after 24 hrs by BrdU incorporation assay; type: functional, cell-based
Outline: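 Sub-confluent cells were exposed to compound for 24 h, then pulse-labeled with 10 μM BrdU for 30 min at 37 °C. After ethanol (70%) fixation and 2 M HCl denaturation, cells were stained with fluorescein anti-BrdU antibody plus propidium iodide. The BrdU-positive S-phase fraction was quantified by flow cytometry (488 nm laser).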

K562 [5] = test: Ratio of roscovitine IC50 to compound IC50 for human K562 cells; type: functional; outline: as §2
HCT-116 [6] = test: Induction of apoptosis in human HCT116 cells assessed as change in PUMA level up to 5 uM after 24 hrs by immunoblotting analysis; type: functional, cell-based
Outline: (§3)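 Cells were treated for 24 h, harvested directly into Laemmli sample buffer, and run on SDS-PAGE. Proteins were blotted to nitrocellulose, blocked, probed overnight with primary antibodies, then with peroxidase-linked secondaries. Bands were detected by ECL with a CCD camera. PCNA and tubulin served as loading references.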

CCRF-CEM = test: Cytotoxicity against human CEM cells assessed as reduction in number of viable cells after 72 hrs by fluorescence assay; type: functional, cell-based
Outline: (§4)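 Three-fold compound dilutions tested in triplicate on cultured cells for 72 h. Viable cells detected by adding Calcein AM and reading fluorescence at 485/538 nm (ex/em).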

[7] = molecular target: T1, CDK9/cyclin T1 (Homo sapiens) (UniProt O60563+P50750); test: Inhibition of CDK9/CyclinT1 in human ARN8 cells assessed as increase in p53-dependent transcriptional activity after 24 hrs by beta-galactosidase reporter gene assay; type: cell-based
Outline: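 Arn-8 human melanoma cells stably carrying p53-responsive pRGCΔfoslacZ reporter; 24 h compound exposure, then permeabilized with 0.3% Triton X-100 for 15 min. 4-Methylumbelliferon-β-D-galactopyranoside added (80 μM final); fluorescence read at 355/460 nm (ex/em) after 1 h as β-galactosidase activity.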

[8] = molecular target: T2, Cyclin-dependent kinase 7/ cyclin H (Homo sapiens) (UniProt P51946+P50613); test: Inhibition of CDK7/CyclinH/MAT1-mediated phosphorylation of RNA polymerase 2 at Ser5 in human K562 cells up to 25 uM after 24 hrs by immunoblotting analysis; type: cell-based
HCT-116 [9] = test: Induction of apoptosis in human HCT116 cells assessed as change in BCL2 level up to 5 uM after 24 hrs by immunoblotting analysis; type: functional, cell-based; outline: as §3
K562 [10] = test: Induction of apoptosis in human K562 cells assessed as caspase-3 activation up to 5 uM after 24 hrs by immunoblotting analysis; type: functional, cell-based; outline: as §3
K562 [11] = test: Induction of apoptosis in human K562 cells assessed as decrease in MCL1 level after 24 hrs by immunoblotting analysis; type: functional, cell-based; outline: as §3
HCT-116 [12] = test: Ratio of roscovitine IC50 to compound IC50 for human HCT116 cells; type: functional; outline: as §2
HCT-116 [13] = test: Cell cycle arrest in human HCT116 cells assessed as accumulation at subG1 phase at 5 uM after 24 hrs by propidium iodide staining-based flow cytometric analysis (reference value: 1.4%); type: functional; outline: as §1
HCT-116 [14] = test: Cell cycle arrest in human HCT116 cells assessed as accumulation at S phase at 1 uM after 24 hrs by propidium iodide staining-based flow cytometric analysis (reference value: 31.6%); type: functional; outline: as §1
[15] = molecular target: T2, Cyclin-dependent kinase 7/ cyclin H (Homo sapiens); test: Inhibition of CDK7/CyclinH/MAT1-mediated phosphorylation of RNA polymerase 2 at Ser2 in human HCT116 cells up to 25 uM after 24 hrs by immunoblotting analysis; type: cell-based; conditions: HCT-116
Outline: (§5)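 Treated cells were lysed in Laemmli buffer and separated by SDS-PAGE, then transferred to nitrocellulose. Blots were probed overnight with phospho-RNA polymerase II (S2) and total RNA polymerase II (clone ARNA-3) antibodies, followed by peroxidase secondaries. Signal was developed by ECL on a CCD camera.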

[16] = molecular target: Cyclin-dependent kinase 5/CDK5 activator 1 (Homo sapiens, UniProt Q00535); test: Inhibition of CDK5/P35 (unknown origin) using histone H1 as substrate; type: protein-complex assay
[17] = molecular target: T2, Cyclin-dependent kinase 7/ cyclin H (Homo sapiens); test: Inhibition of CDK7/CyclinH/MAT1-mediated phosphorylation of RNA polymerase 2 at Ser5 in human HCT116 cells up to 25 uM after 24 hrs by immunoblotting analysis; type: cell-based; conditions: HCT-116
HOS [18] = test: Cytotoxicity against human HOS cells assessed as reduction in number of viable cells after 72 hrs by fluorescence assay; type: functional, cell-based; outline: as §4
[19] = molecular target: T1, CDK9/cyclin T1 (Homo sapiens); test: Inhibition of CDK9/CyclinT1 in human HCT116 cells assessed as decrease in Mdm2 expression at 1 to 5 uM after 24 hrs by immunoblotting analysis; type: cell-based; conditions: HCT-116
Outline: (§6)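 Immunoblot: cells lysed by harvesting in Laemmli sample buffer, proteins run on SDS-PAGE, electroblotted to nitrocellulose, blocked, primary antibodies overnight, peroxidase-conjugated secondaries, ECL detection by CCD camera. Antibodies included anti-phospho RNA polymerase II (S2), anti-RNA polymerase II (ARNA-3), anti-p53 (DO-1), anti-p21waf1 (118), anti-PCNA.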

[20] = molecular target: T2, Cyclin-dependent kinase 7/ cyclin H (Homo sapiens); test: Inhibition of CDK7/CyclinH/MAT1-mediated phosphorylation of RNA polymerase 2 at Ser2 in human K562 cells up to 25 uM after 24 hrs by immunoblotting analysis; type: cell-based; outline: as §5
HCT-116 [21] = test: Induction of apoptosis in human HCT116 cells assessed as PARP cleavage up to 5 uM after 24 hrs by immunoblotting analysis; type: functional, cell-based; outline: as §3
K562 [22] = test: Cell cycle arrest in human K562 cells assessed as accumulation at G2/M phase at 5 uM after 24 hrs by propidium iodide staining-based flow cytometric analysis (reference value: 13.8%); type: functional; outline: as §1
K562 [23] = test: Induction of apoptosis in human K562 cells assessed as caspase-3/7 activation by fluorescence assay; type: functional, cell-based
Outline: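 After 24 h treatment, cells were lysed on ice for 20 min in pH 7.4 HEPES/KCl/EDTA/EGTA/0.2% CHAPS buffer with protease inhibitors and cleared at 10,000 × g for 30 min at 4 °C. Protein was equalized, then incubated for 1 h with 100 μM Ac-DEVD-AMC in PIPES buffer pH 7.3 containing DTT. Fluorescence was read at 355/460 nm; 100 μM Ac-DEVD-CHO served as the negative control.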

[24] = molecular target: T1, CDK9/cyclin T1 (Homo sapiens); test: Inhibition of CDK9/CyclinT1-mediated phosphorylation of RNA polymerase 2 at Ser5 in human HCT116 cells up to 25 uM after 24 hrs by immunoblotting analysis; type: cell-based; conditions: HCT-116; outline: as §6

Cyclin-dependent kinase 5/CDK5 activator 1, sequence (Q00535 whole entry): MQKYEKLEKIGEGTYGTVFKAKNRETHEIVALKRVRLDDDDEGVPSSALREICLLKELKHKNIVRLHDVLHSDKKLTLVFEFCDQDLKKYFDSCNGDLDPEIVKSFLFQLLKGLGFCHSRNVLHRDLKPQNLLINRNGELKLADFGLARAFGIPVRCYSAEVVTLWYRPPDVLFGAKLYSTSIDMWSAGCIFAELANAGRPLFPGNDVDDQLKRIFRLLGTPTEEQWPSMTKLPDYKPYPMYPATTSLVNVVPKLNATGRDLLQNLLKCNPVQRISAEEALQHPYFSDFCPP
Cyclin-dependent kinase 5/CDK5 activator 1, sequence (Q15078 whole entry, further chain): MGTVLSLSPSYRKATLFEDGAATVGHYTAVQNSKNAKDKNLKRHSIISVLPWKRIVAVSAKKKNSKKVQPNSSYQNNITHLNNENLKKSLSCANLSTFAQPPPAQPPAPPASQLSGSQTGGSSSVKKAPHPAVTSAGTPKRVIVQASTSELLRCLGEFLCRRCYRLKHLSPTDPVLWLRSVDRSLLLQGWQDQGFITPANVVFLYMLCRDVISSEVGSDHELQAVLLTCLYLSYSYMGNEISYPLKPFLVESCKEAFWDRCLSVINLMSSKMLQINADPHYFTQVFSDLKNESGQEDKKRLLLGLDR

For CC[C@@H](Nc1nc(NCc2cc(Cl)ccc2O)c2ncn(C(C)C)c2n1)C(C)O (mixture of isomers), the IC50 [1] was 13.1 nM, the Activity (K562 [2]) was 31.5% and the “Ratio IC50” value (HOS [3]) was greater than 9. The Activity (HCT-116 [4]) was “Dose-dependent effect”, the “Ratio IC50” value (K562 [5]) was greater than 9 and the Activity (HCT-116 [6]) was “inactive”. For the same molecule, the IC50 (CCRF-CEM) was 1600 nM, the inhibition [7] was “Dose-dependent effect” and the inhibition [8] was “Active”. The Activity (HCT-116 [9]) was “inactive”, the Activity (K562 [10]) was “inactive” and the Activity (K562 [11]) was “Dose-dependent effect”. The “Ratio IC50” value (HCT-116 [12]) was greater than 9, the Activity (HCT-116 [13]) was 4.6% and the Activity (HCT-116 [14]) was 28.8%. For the same molecule, the inhibition [15] was “Active”, the IC50 [16] was 71 nM and the inhibition [17] was “Active”. For the same molecule, the IC50 (HOS [18]) was 2700 nM, the inhibition [19] was “Active” and the inhibition [20] was “Active”. For the same molecule, the Activity (HCT-116 [21]) was “Active”, the Activity (K562 [22]) was 31.5% and the Activity (K562 [23]) was “Dose-dependent effect”. For the same molecule, the inhibition [24] was “Active”.
